The values that follow come from ChEMBL document CHEMBL4819117, “Probing cytochrome P450 (CYP) bioactivation with chloromethylindoline bioprecursors derived from the duocarmycin family of compounds” (Bioorg Med Chem, 2021).

One may read the IC50 as the concentration that inhibits the measured activity by half.

Data set [1] relates to RT-112. The data set can be described thus: Antiproliferative activity against human RT112 cells proficient in CYP1A1 assessed as inhibition of cell growth after 96 hrs by MTT assay. The following applies: RT-112, 96 h. It counts as functional, cell-based. Summed up: (§1)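 Cells kept as monolayers at 37 °C in 5% CO2: EJ-138 and RT112 in RPMI 1640 with 10% FBS, sodium pyruvate and 2 mM L-glutamine; CHO and CHO-1A1 in DMEM. Compounds were taken from DMSO stocks into medium over 0.001–100 μM, with final DMSO ≤0.1%. Exposure lasted 96 h, then MTT read-out. IC50 values are mean ± SD of at least three independent assays.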
(In general: Tetrazolium dyes change colour on reduction, which living cells bring about.)

Data set [2] deals with CHO. The data set is described as follows: Antiproliferative activity against wild type chinese hamster CHO cells deficit in CYPs assessed as inhibition of cell growth after 96 hrs by MTT assay. It is filed as functional, cell-based. As to conditions: Cricetulus griseus. Summed up:
as §1

Data set [3] deals with CHO. The data set is described as follows: Antiproliferative activity against chinese hamster CHO cells transfected with CYP1A1 assessed as inhibition of cell growth after 96 hrs by MTT assay. It counts as functional, cell-based. The following applies: Cricetulus griseus. In short, it runs like this: as §1
In data set [4] the test system is EJ. The data set can be described thus: Antiproliferative activity against human EJ138 cells deficit in CYPs assessed as inhibition of cell growth after 96 hrs by MTT assay. It is filed as functional, cell-based. In short, it runs like this:
as §1

In data set [5] the target is T1, Cytochrome P450 1A1 (Homo sapiens, UniProt P04798).
T1 sequence (P04798 whole entry): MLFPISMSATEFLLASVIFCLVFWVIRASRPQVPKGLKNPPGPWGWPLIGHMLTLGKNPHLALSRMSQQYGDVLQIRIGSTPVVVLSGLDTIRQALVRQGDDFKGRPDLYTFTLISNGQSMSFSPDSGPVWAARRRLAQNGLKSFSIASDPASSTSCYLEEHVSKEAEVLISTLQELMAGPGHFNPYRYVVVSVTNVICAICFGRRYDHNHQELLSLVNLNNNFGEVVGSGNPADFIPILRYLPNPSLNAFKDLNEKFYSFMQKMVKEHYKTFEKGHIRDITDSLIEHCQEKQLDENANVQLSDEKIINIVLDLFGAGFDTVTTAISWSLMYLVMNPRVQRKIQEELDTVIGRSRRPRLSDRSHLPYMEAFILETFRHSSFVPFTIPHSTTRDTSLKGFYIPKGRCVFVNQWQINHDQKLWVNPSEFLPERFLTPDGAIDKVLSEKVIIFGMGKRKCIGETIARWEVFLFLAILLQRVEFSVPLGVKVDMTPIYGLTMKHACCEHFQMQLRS
The data set can be described thus: Drug metabolism assessed as recombinant human CYP1A1-mediated metabolite M2 with m/z of 345.1 formation at 50 uM incubated for 1 hr in presence of reconstituted protein system by LC-MS analysis. It counts as ADME. As to conditions: recombinant enzyme. Summed up:
(§2)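 Substrate at 50 μM with human recombinant CYP1A1 in a reconstituted system: NADPH cytochrome P450 reductase plus freshly prepared DLPC (240 μM) in 100 mM potassium phosphate, pH 7.4. Mixture pre-warmed 3 min at 37 °C, started with NADPH (final 1 mM), incubated 1 h and extracted into dichloromethane. Analysis by reverse-phase HPLC with photodiode array detection and ESI+ quadrupole MS.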

Data set [6] deals with EJ. The data set can be described thus: Antiproliferative activity against human EJ138 cells assessed as inhibition of cell growth preincubated for 1 hr with human CYP1B1 expressing bactosomes measured after 96 hrs by MTT assay. It is filed as functional, cell-based. In short, it runs like this: (§3)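 Compound (50 μM) incubated 1 h at 37 °C with 20 pmol CYP bactosomes (CYP null, 1A1, 1A2, 1B1 or 3A4) in 2 mM NADPH, 1 mM MgCl₂, Tris-HCl pH 7.4. Metabolites were extracted with acetonitrile, centrifuged, and the supernatant dried and taken up in DMSO. EJ138 cells were exposed 96 h and growth read by MTT assay.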

Data set [7] deals with EJ. The data set can be described thus: Antiproliferative activity against human EJ138 cells assessed as inhibition of cell growth preincubated for 1 hr with human CYP1A2 expressing bactosomes measured after 96 hrs by MTT assay. It is filed as functional, cell-based. Summed up:
as §3

In data set [8] the target is T1, Cytochrome P450 1A1. The data set is described as follows: Drug metabolism assessed as recombinant human CYP1A1-mediated metabolite M4 with m/z of 391.1 formation at 50 uM incubated for 1 hr in presence of reconstituted protein system by LC-MS analysis. The following applies: recombinant enzyme. It counts as ADME. In short, it runs like this:
as §2

The test system of data set [9] is EJ. The data set is described as follows: Potentiation factor, ratio of IC50 for antiproliferative activity against human EJ138 cells preincubated for 1 hr with CYP null bactosomes to IC50 for antiproliferative activity against human EJ138 cells preincubated for 1 hr with human CYP1A2 expressing bactosomes. It counts as functional. In short, it runs like this:
(§4)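 Potentiation factor = IC₅₀ in EJ138 given control (CYP null) bactosome extract ÷ IC₅₀ with the named CYP isoform extract. Extracts came from 1 h, 37 °C incubations of 50 μM compound with 20 pmol bactosomes plus 2 mM NADPH, 1 mM MgCl₂, Tris-HCl pH 7.4. Cells were exposed 96 h and read by MTT.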

Data set [10] concerns EJ. The data set is described as follows: Potentiation factor, ratio of IC50 for antiproliferative activity against human EJ138 cells preincubated for 1 hr with CYP null bactosomes to IC50 for antiproliferative activity against human EJ138 cells preincubated for 1 hr with human CYP1B1 expressing bactosomes. It counts as functional. In short, it runs like this:
as §4

Data set [11] deals with T1, Cytochrome P450 1A1. The data set is described as follows: Drug metabolism assessed as recombinant human CYP1A1-mediated metabolite M1 with m/z of 375.1 formation at 50 uM incubated for 1 hr in presence of reconstituted protein system by LC-MS analysis. It is filed as ADME. As to conditions: recombinant enzyme. Summed up:
as §2

The test system of data set [12] is EJ. The data set is described as follows: Antiproliferative activity against human EJ138 cells assessed as inhibition of cell growth preincubated for 1 hr with CYP null bactosomes measured after 96 hrs by MTT assay. It counts as functional, cell-based. Summed up: as §3
Data set [13] deals with EJ. The data set is described as follows: Antiproliferative activity against human EJ138 cells assessed as inhibition of cell growth preincubated for 1 hr with human CYP1A1 expressing bactosomes measured after 96 hrs by MTT assay. It counts as functional, cell-based. Summed up:
as §3

Data set [14] relates to EJ. The data set can be described thus: Potentiation factor, ratio of IC50 for antiproliferative activity against human EJ138 cells preincubated for 1 hr with CYP null bactosomes to IC50 for antiproliferative activity against human EJ138 cells preincubated for 1 hr with human CYP1A1 expressing bactosomes. It counts as functional. In short, it runs like this:
as §4

Data set [15] concerns EJ. The data set is described as follows: Potentiation factor, ratio of IC50 for antiproliferative activity against human EJ138 cells preincubated for 1 hr with CYP null bactosomes to IC50 for antiproliferative activity against human EJ138 cells preincubated for 1 hr with human CYP3A4 expressing bactosomes. It is filed as functional. Summed up:
as §4

The test system of data set [16] is EJ. The data set can be described thus: Antiproliferative activity against human EJ138 cells assessed as inhibition of cell growth preincubated for 1 hr with human CYP3A4 expressing bactosomes measured after 96 hrs by MTT assay. It counts as functional, cell-based. In short, it runs like this:
as §3

For data set [17], the target named is T1, Cytochrome P450 1A1. The data set can be described thus: Drug metabolism assessed as recombinant human CYP1A1-mediated metabolite M3 with m/z of 373.1 formation at 50 uM incubated for 1 hr in presence of reconstituted protein system by LC-MS analysis. It is filed as ADME. The following applies: recombinant enzyme. In short, it runs like this:
as §2

Data set [18] has as its target T1, Cytochrome P450 1A1. The data set is described as follows: Drug metabolism assessed as recombinant human CYP1A1-mediated metabolite M1 with m/z of 327.1 formation at 50 uM incubated for 1 hr in presence of reconstituted protein system by LC-MS analysis. It counts as ADME. As to conditions: recombinant enzyme. In short, it runs like this:
as §2

In the case of `CC(C)(C)OC(=O)N1CC(CCl)c2ccc(O)cc21` (stereo not given), the IC50 in [1] was 11.1 µM; in data set [2], 7.3 µM; in [3], 6.5 µM; in [4], 8.1 µM.

`CC(C)(C)OC(=O)N1CC(CCl)c2ccccc21` (stereo not given): the IC50 in data set [1], in data set [2], in data set [3] and in [4] was more than 25 µM throughout.

Consider `COc1ccc2[nH]c(C(=O)N3CC(CCl)c4cc(F)ccc43)cc2c1` (stereo not given), for which the Drug metabolism result in [5], in data set [8], in [11] and in [17] was “Metabolite_Detected” throughout. Further, the IC50 stood at 11.9 µM in data set [6]; 5.11 µM in [7]; 15.8 µM in data set [12]; 3.1 µM in data set [13]; 5.04 µM in data set [1]; 14.8 µM in [2]. Also, the IC50 in data set [3] came out at 6.2 µM; in [16] it was 16.8 µM; in [4], 18.6 µM. In addition, the “Ratio IC50” value in [9] was 3.1; in [10] it was 1.3; in [14], 5.1; in [15], 0.9.

With `COc1ccc2[nH]c(C(=O)N3CC(CCl)c4ccc(O)cc43)cc2c1` (stereo not given), in [18], the Drug metabolism result is “Metabolite_Detected”. The IC50 in data set [1] came to 0.055 µM; in data set [2], 0.03 µM; in data set [3] it was 0.035 µM; in [4], 0.038 µM.
